# High-throughput results: PubChem BioAssay, several laboratories
# HKDC1 inhibitor: blocks human hexokinase HKDC1 activity; inhibition, % at 20 µM; 340,000 compounds, 0.16% hits; Q2TB90; AID 493160; recombinant HKDC1, G6PDH/diaphorase resazurin coupled fluorescence;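 active = inhibition above about 35% when tested at 20 µM, limit read from the data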;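 note: plate controls were DMSO wells with enzyme for no effect and DMSO wells lacking enzyme for full effect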
# Target sequence (Q2TB90 whole entry, looked up): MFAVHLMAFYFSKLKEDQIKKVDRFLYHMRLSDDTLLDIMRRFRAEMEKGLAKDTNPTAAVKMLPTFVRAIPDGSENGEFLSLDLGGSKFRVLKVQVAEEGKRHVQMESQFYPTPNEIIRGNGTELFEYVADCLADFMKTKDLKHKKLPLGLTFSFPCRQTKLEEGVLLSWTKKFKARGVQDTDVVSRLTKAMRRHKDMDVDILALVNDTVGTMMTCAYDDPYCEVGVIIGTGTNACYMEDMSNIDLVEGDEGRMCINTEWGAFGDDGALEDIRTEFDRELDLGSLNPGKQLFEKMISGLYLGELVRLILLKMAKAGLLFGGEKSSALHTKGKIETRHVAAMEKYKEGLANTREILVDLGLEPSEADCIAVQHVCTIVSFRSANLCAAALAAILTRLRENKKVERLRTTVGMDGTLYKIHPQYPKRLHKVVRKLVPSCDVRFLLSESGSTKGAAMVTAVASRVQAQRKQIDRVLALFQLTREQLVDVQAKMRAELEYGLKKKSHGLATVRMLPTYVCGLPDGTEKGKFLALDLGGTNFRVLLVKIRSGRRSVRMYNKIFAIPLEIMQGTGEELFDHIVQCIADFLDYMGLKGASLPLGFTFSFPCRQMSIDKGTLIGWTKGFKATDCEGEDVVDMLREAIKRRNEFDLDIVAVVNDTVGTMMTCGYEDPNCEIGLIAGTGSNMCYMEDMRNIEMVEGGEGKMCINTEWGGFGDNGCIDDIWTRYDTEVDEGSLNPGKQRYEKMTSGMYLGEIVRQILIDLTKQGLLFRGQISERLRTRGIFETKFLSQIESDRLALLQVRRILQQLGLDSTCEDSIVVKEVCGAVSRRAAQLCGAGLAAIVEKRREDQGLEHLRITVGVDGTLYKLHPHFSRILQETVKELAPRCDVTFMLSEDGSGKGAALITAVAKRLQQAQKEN
#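 Assay system – recombinant HKDC1 (HK5) hexokinase enzyme, produced in-house · Input – HKDC1 at 5 µg/mL · Reagent – glucose plus 1 mM ATP as hexokinase substrates · Timing – 90 min reaction incubation at room temperature, dark · Measured by – G6PDH/diaphorase-coupled fluorescence, 1 mM NADP, 100 µM resazurin, 525/613 nm · Benchmarks – DMSO-enzyme wells negative, buffer-substituted wells positive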
# PERK inh: inhibitors of human PERK kinase | Q9NZJ5 | CHO PERK-DD fusion, SEAP luminescence translation reporter | inhibition, % at 5.6 µM | 220,000 compounds, 0.17% hits | AID 1416;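 active = inhibition above the mean inhibition of all tested compounds plus 3 SD, set separately per screening campaign, cut at about 2.9% in these data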;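 note: PERK kinase domain activated by AP20187 dimerizer at 100 nM; 0% = DMSO with dimerizer and 100% = rapamycin at 8.4 µM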
# TbHK1 inh: T. brucei hexokinase 1 inhibition. recombinant TbHK1, G6PDH-coupled NADH A340. inhibition, % at 10 µM. 220,000 compounds, 0.11% hits;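 active = inhibition of 50% or more in the single-dose primary screen; inactive = inhibition below 50%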
# HSV replic up: increases HSV replication in cells. maximum fold increase. AID 1956. HSV replication augmentation in cells, fold increase. 220,000 compounds, 0.005% hits; in the data active = maximum fold increase above about 1.5; inconclusive = no clear call, values can overlap the other calls; tested in PC3 cells
# Dynein transport: dynein cargo transport inhibition. 3617.4 mouse cells, GR-EGFP nuclear translocation imaging; test concentration mostly 20 µM; stimulated with dexamethasone, 1 µM; hits give low values. z-score, hits read low. 220,000 compounds, 0.47% hits;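 active = plate z-score of nuclear minus cytoplasmic receptor signal below a set negative limit, without overly bright fluorescence or cell loss, cut at about -3.5 in these data, passing the limit was not always enough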;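 note: z-score of nuclear minus cytoplasmic ring GR-EGFP intensity difference per well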
#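 Buffer or medium: tetracycline-free induction medium containing charcoal-stripped FBS / Reagent: dexamethasone agonist, 1.0 µM final, for 30 min / Technique: automated 10x imaging of fixed Hoechst-stained cells / Times: induction 48 h, compound 1 h, agonist 30 min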
# Autophagy HCS: autophagy modulation, high-content screen | AID 463193 | 190,000 compounds, 0.98% hits | MEF GFP-LC3 puncta imaging; test concentration mostly 10 µM | calls only at 10 µM (by protocol);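 active = percentage of spot-positive cells more than 3 SD above its plate mean, without a fluorescence outlier flag or 80% toxicity; inconclusive = no clear call, values can overlap the other calls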;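 note: spot-positive cell cutoff set from DMSO-treated cells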
# An asterisk follows results filed as active; i = inactive; u = inconclusive; x = not tested or not shown; + = active, no number. In the library only some 1.2% were active in any assay of this set; here they are far more common.
SMILES,HKDC1 inhibitor,PERK inh,TbHK1 inh,HSV replic up,Dynein transport,Autophagy HCS
Cn1cnnc1SCC(=O)NNC(=O)c1ccc([N+](=O)[O-])cc1,-3.0,x,x,x,x,x
CCCc1cc(=O)oc2cc(OCC(=O)NC3CC(C)(C)NC(C)(C)C3)ccc12,-3.9,x,x,x,x,x
O=C(CCc1nc2ccccc2c(=O)[nH]1)N1CCCc2ccccc21,6.5,x,x,x,x,x
Cn1c(CSCc2ccccc2)nnc1SCC(=O)Nc1nccs1,6.3,-0.6,-6.1,i,-0.572,i
CCOC(=O)/C(=N\Nc1ccc(C(C)=O)cc1)c1csc(Nc2ccccc2)n1,-12.2,0.8,-21.4,i,-0.702,+
COc1ccc(Cn2c(SCc3cc(C)ccc3C)nc3cc(OC)c(OC)cc3c2=N)cc1,3.4,-0.5,-8.4,i,1.53,+
Cc1cccc(N/C=C/c2onc(C)c2[N+](=O)[O-])c1,-7.5,2.2,-4.6,i,-0.848,+
CN1CCN(CC(O)COC(c2ccc(Cl)cc2)c2ccc(Cl)cc2)CC1 (configuration not stated),1.3,x,x,x,x,x
Cc1c(C(=O)N2CCN(CCc3ccccn3)CC2)oc2ccc(Cl)cc12,-4.0,x,x,x,x,x
CCCCCCOC(=O)C(C#N)c1nc2ccccc2nc1N1CCN(CC)CC1 (configuration not stated),4.9,-0.7,-3.3,i,-0.84,+
O=C(O)CC(CCc1ccccc1)OC1OC(CO)C(O)C(O)C1O (configuration not stated),0.9,x,72.8*,i,-0.114,x
CC1CCN(S(=O)(=O)CCNC(=O)c2ccc(F)cc2)CC1,-4.4,x,x,x,x,x
CCOc1ccc(N(C(=O)CNC(=O)c2cccs2)C(C(=O)NCC2CCCO2)c2ccc(OC)c(OC)c2)cc1 (configuration not stated),-7.3,-0.4,-11.3,i,-0.675,+
CCC12CN3CC(CC)(CN(C1)C3c1c(O)ccc3ccccc13)C2=O (configuration not stated),18.0,0.2,1.9,i,0.0657,+
CCCCn1c(SCC(=O)Nc2cc(C(F)(F)F)ccc2Cl)nnc1C(CC)N(C)C (configuration not stated),-3.3,-1.1,12.3,i,-0.0243,+
O=C(O)CC(Cc1ccccc1)C(=O)NCC12CC3CC(CC(C3)C1)C2 (configuration not stated),-9.0,3.2*,-5.0,i,-0.26,i
CC(NC(=O)c1cccc(S(=O)(=O)N2CCCCCC2)c1)c1ccccc1 (configuration not stated),-2.5,x,x,x,x,x
COc1ccc(Cn2c(SCc3ccc(C)cc3)nc3cc(OC)c(OC)cc3c2=N)cc1Cl,-1.5,-0.9,-15.8,i,0.199,i
COC(CN(C(=O)CCl)C(C(=O)NC1CCCCC1)c1ccccc1C)OC (configuration not stated),-2.2,0.6,9.3,i,-1.9,i
CCCCn1nc(-c2ccccc2)c2nc3ccccc3nc21,x,0.3,4.3,u,-1.51,+
CCOC(=O)c1sc(NC(=O)c2c(C)noc2C)c(C(=O)OCC)c1C,x,1.7,-0.2,x,-0.0294,+
O=Cc1ccc(-c2ccccc2C(=O)O)o1,-1.4,1.2,-33.6,i,-1.25,i
O=C(O)c1ccccc1-c1ccc(/C=C2\SC(=O)N(c3ccccc3)C2=O)o1,8.9,x,x,x,x,x
O=c1oc2ccccc2cc1-c1csc(Nc2nc3c(F)cccc3s2)n1,-5.8,0.8,-7.2,i,2.84,+
Nc1c(C(=O)NCc2ccccc2)c2nc3ccccc3nc2n1CCCN1CCOCC1,-2.6,-1.3,-14.6,i,-0.53,+
SMILES,HKDC1 inhibitor,PERK inh,TbHK1 inh,HSV replic up,Dynein transport,Autophagy HCS
Cc1cc(=O)n2nc(N3CCC(C(=O)NCc4cccc(Cl)c4)CC3)sc2n1,-0.5,x,x,x,x,x
Cc1ccc(S(=O)(=O)N(CC(=O)NCCSCc2ccco2)c2ccc(F)cc2)cc1,x,3.2*,-14.8,i,-0.187,i
CCN(CC)c1cc(C)c2cc(NC(=O)c3ccccc3OC)ccc2n1,-4.7,0.4,-13.1,i,-0.308,i
Cc1cc(C)c(C)c(S(=O)(=O)N2CCNCC2)c1C,-2.2,-0.3,9.4,i,-0.778,+
C/C(=N\NC(=O)c1ccccc1)c1ccc(N2CCOCC2)cc1,-2.6,0.5,-40.8,i,-3.63*,i
COc1cc2cc(C(=O)N3CCN(Cc4ccc5c(c4)OCO5)CC3)c(=O)oc2cc1OC,-3.3,-0.9,-31.3,i,0.414,x
CN(C)S(=O)(=O)c1ccc(Cl)c(NC(=O)C2CCN(S(=O)(=O)c3cccs3)CC2)c1,1.7,x,x,x,x,x
